Measurements taken from ChEMBL document CHEMBL1144880, “Identification of phenylisoxazolines as novel and viable antibacterial agents active against Gram-positive pathogens” (J Med Chem, 2003).
≈ marks a conversion by molar mass, not a printed value.

Assays:
Format in all cases: functional
Enterococcus faecalis = assay: In vitro minimum inhibitory concentration (MIC) against Enterococcus faecalis UC9217
How it was run: (§1)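 MIC determined by standard broth microdilution, defined as the lowest drug concentration (µg/mL) inhibiting visible growth.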

Streptococcus pneumoniae = assay: In vitro minimum inhibitory concentration (MIC) against Streptococcus pneumoniae UC9912; how it was run: as §1
Staphylococcus aureus [1] = assay: In vitro minimum inhibitory concentration (MIC) against Staphylococcus aureus UC12673; how it was run: as §1
Haemophilus influenzae = assay: In vitro minimum inhibitory concentration (MIC) against Haemophilus influenzae UC30063; how it was run: as §1
[2] = tested on: Staphylococcus epidermidis; assay: In vitro minimum inhibitory concentration (MIC) against Staphylococcus epidermidis UC12084; how it was run: as §1
Staphylococcus aureus [3] = assay: In vitro minimum inhibitory concentration (MIC) against Staphylococcus aureus UC9213; how it was run: as §1
Moraxella catarrhalis = assay: In vitro minimum inhibitory concentration (MIC) against Moraxella catarrhalis UC30610; how it was run: as §1
Escherichia coli = assay: In vitro minimum inhibitory concentration (MIC) against Escherichia coli UC6674; how it was run: as §1
Mus musculus = assay: In Vivo effective dose required for antibacterial activity in a systemic mouse infection model (SMIM) upon peroral administration against Staphylococcus aureus UC9213; details: po
How it was run: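 Compound was given orally at 1 and 5 h after infection. Deaths were monitored for at least 6 days, and ED50 (dose curing 50% of mice) was calculated by probit analysis.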

Compound | MIC (Enterococcus faecalis) | MIC (Streptococcus pneumoniae) | MIC (Staphylococcus aureus [1]) | MIC (Haemophilus influenzae) | MIC [2] | MIC (Staphylococcus aureus [3]) | MIC (Moraxella catarrhalis) | MIC (Escherichia coli) | ED50 (Mus musculus)
CC(=O)NC[C@H]1CC(c2ccc(-n3cc(C#N)cn3)c(F)c2)=NO1 | 4 µg/mL (≈ 12.2 µM) | 0.5 µg/mL (≈ 1.53 µM) | 2 µg/mL (≈ 6.11 µM) | 16 µg/mL (≈ 48.9 µM) | 1 µg/mL (≈ 3.06 µM) | 2 µg/mL (≈ 6.11 µM) | 8 µg/mL (≈ 24.4 µM) | > 16 µg/mL | 
CC(=O)NCC1CC(c2ccc(Br)cc2)=NO1 (centres undefined) | > 16 µg/mL | > 16 µg/mL | > 16 µg/mL | > 16 µg/mL | > 16 µg/mL | > 16 µg/mL | > 16 µg/mL | > 16 µg/mL | 
COC(=O)N1CC=C(c2ccc(C3=NOC(CNC(C)=O)C3)cc2)CC1 (centres undefined) | 16 µg/mL (≈ 44.8 µM) | 4 µg/mL (≈ 11.2 µM) | 16 µg/mL (≈ 44.8 µM) | > 16 µg/mL | 8 µg/mL (≈ 22.4 µM) | 16 µg/mL (≈ 44.8 µM) | > 16 µg/mL | > 16 µg/mL | 
CC(=O)NCC1CC(c2ccc(C3=CCN(C(C)=O)CC3)cc2)=NO1 (centres undefined) | 8 µg/mL (≈ 23.4 µM) | 2 µg/mL (≈ 5.86 µM) | 8 µg/mL (≈ 23.4 µM) | > 16 µg/mL | 4 µg/mL (≈ 11.7 µM) | 8 µg/mL (≈ 23.4 µM) | > 16 µg/mL | > 16 µg/mL | 
CC(=O)NC[C@H]1CC(c2cc(F)c(-n3ccnc3)c(F)c2)=NO1 | 8 µg/mL (≈ 25 µM) | 2 µg/mL (≈ 6.24 µM) | 4 µg/mL (≈ 12.5 µM) | > 16 µg/mL | 2 µg/mL (≈ 6.24 µM) | 8 µg/mL (≈ 25 µM) | > 16 µg/mL | > 16 µg/mL | 
CC(=O)NC[C@H]1CC(c2ccc(F)c(F)c2)=NO1 | > 16 µg/mL | > 16 µg/mL | > 16 µg/mL | > 16 µg/mL | > 16 µg/mL | > 16 µg/mL | > 16 µg/mL | > 16 µg/mL | 
CC(=O)NCC1CC(c2cc(F)c(N3CCOCC3)c(Cl)c2)=NO1 (centres undefined) | 16 µg/mL (≈ 45 µM) | 4 µg/mL (≈ 11.2 µM) | 8 µg/mL (≈ 22.5 µM) | > 16 µg/mL | 8 µg/mL (≈ 22.5 µM) | 8 µg/mL (≈ 22.5 µM) | > 16 µg/mL | > 16 µg/mL | 
CC(=O)NC[C@H]1CC(c2ccc(-n3cccc3)c(F)c2)=NO1 | 4 µg/mL (≈ 13.3 µM) | 0.5 µg/mL (≈ 1.66 µM) | 2 µg/mL (≈ 6.64 µM) | > 16 µg/mL | 0.5 µg/mL (≈ 1.66 µM) | 2 µg/mL (≈ 6.64 µM) | 16 µg/mL (≈ 53.1 µM) | > 16 µg/mL | 
CC(=O)NCC1CC(c2ccc(N3CCN(C(=O)CO)CC3)cc2)=NO1 (centres undefined) | 16 µg/mL (≈ 44.4 µM) | 4 µg/mL (≈ 11.1 µM) | 8 µg/mL (≈ 22.2 µM) | > 16 µg/mL | 4 µg/mL (≈ 11.1 µM) | 16 µg/mL (≈ 44.4 µM) | > 16 µg/mL | > 16 µg/mL | 
CC(=O)NC[C@H]1CC(c2ccc(-n3cncn3)c(F)c2)=NO1 | > 16 µg/mL | 4 µg/mL (≈ 13.2 µM) | 16 µg/mL (≈ 52.8 µM) | > 16 µg/mL | 8 µg/mL (≈ 26.4 µM) | > 16 µg/mL | > 16 µg/mL | > 16 µg/mL | 
COc1ccc(-c2ccc(C3=NOC(CNC(C)=O)C3)cc2)ccc1=O (centres undefined) | 4 µg/mL (≈ 11.4 µM) | 0.5 µg/mL (≈ 1.42 µM) | 4 µg/mL (≈ 11.4 µM) | > 16 µg/mL | 2 µg/mL (≈ 5.68 µM) | 4 µg/mL (≈ 11.4 µM) | > 16 µg/mL | > 16 µg/mL | 15.4 mg/kg
CC(=O)NC[C@@H]1CC(c2ccc(C3=CCN(C(=O)CO)CC3)cc2)=NO1 | > 16 µg/mL | > 16 µg/mL | > 16 µg/mL | > 16 µg/mL | > 16 µg/mL | > 16 µg/mL | > 16 µg/mL | > 16 µg/mL | 
COC(=O)N1CC=C(c2ccc(-c3cc(CNC(C)=O)on3)cc2)CC1 | > 16 µg/mL | > 16 µg/mL | > 16 µg/mL | > 16 µg/mL | > 16 µg/mL | > 16 µg/mL | > 16 µg/mL | > 16 µg/mL | 
CC(=O)NC[C@H]1CC(c2cc(F)c(N3CCNCC3)c(F)c2)=NO1 | 4 µg/mL (≈ 11.8 µM) | 0.25 µg/mL (≈ 0.739 µM) | 4 µg/mL (≈ 11.8 µM) | 8 µg/mL (≈ 23.6 µM) | 0.5 µg/mL (≈ 1.48 µM) | 4 µg/mL (≈ 11.8 µM) | 8 µg/mL (≈ 23.6 µM) | > 16 µg/mL | 
CC(=O)NC[C@H]1CC(c2ccc(-n3ccc(C#N)c3)c(F)c2)=NO1 | 1 µg/mL (≈ 3.06 µM) | < 0.125 µg/mL | 0.5 µg/mL (≈ 1.53 µM) | 16 µg/mL (≈ 49 µM) | 0.25 µg/mL (≈ 0.766 µM) | 1 µg/mL (≈ 3.06 µM) | 4 µg/mL (≈ 12.3 µM) | > 16 µg/mL | 
C/C(S)=N/C[C@H]1CC(c2ccc(-n3cccc3)c(F)c2)=NO1 | 1 µg/mL (≈ 3.15 µM) | 0.5 µg/mL (≈ 1.58 µM) | 1 µg/mL (≈ 3.15 µM) | > 16 µg/mL | 0.5 µg/mL (≈ 1.58 µM) | 1 µg/mL (≈ 3.15 µM) | 4 µg/mL (≈ 12.6 µM) | > 16 µg/mL | 
C/C(S)=N/C[C@H]1CC(c2cc(F)c(-n3ccnc3)c(F)c2)=NO1 | 8 µg/mL (≈ 23.8 µM) | 2 µg/mL (≈ 5.95 µM) | 4 µg/mL (≈ 11.9 µM) | > 16 µg/mL | 2 µg/mL (≈ 5.95 µM) | 4 µg/mL (≈ 11.9 µM) | > 16 µg/mL | > 16 µg/mL | 
CC(=O)NC[C@H]1CC(c2ccc(-c3ccncc3)cc2)=NO1 | 2 µg/mL (≈ 6.77 µM) | 0.25 µg/mL (≈ 0.846 µM) | 2 µg/mL (≈ 6.77 µM) | 16 µg/mL (≈ 54.2 µM) | 0.5 µg/mL (≈ 1.69 µM) | 1 µg/mL (≈ 3.39 µM) | 8 µg/mL (≈ 27.1 µM) | > 16 µg/mL | 
CC(=O)NC[C@H]1CC(c2ccc(N3CCCC3)c(F)c2)=NO1 | 8 µg/mL (≈ 26.2 µM) | 2 µg/mL (≈ 6.55 µM) | 4 µg/mL (≈ 13.1 µM) | > 16 µg/mL | 4 µg/mL (≈ 13.1 µM) | 4 µg/mL (≈ 13.1 µM) | > 16 µg/mL | > 16 µg/mL | 
CC(=O)NC[C@H]1CC(c2ccc(-n3cccn3)c(F)c2)=NO1 | 16 µg/mL (≈ 52.9 µM) | 4 µg/mL (≈ 13.2 µM) | 16 µg/mL (≈ 52.9 µM) | > 16 µg/mL | 4 µg/mL (≈ 13.2 µM) | 16 µg/mL (≈ 52.9 µM) | > 16 µg/mL | > 16 µg/mL | 
CC(=O)NC[C@@H]1CC(c2ccc(N3CCN(C(=O)CO)CC3)c(F)c2)=NO1 | > 16 µg/mL | > 16 µg/mL | > 16 µg/mL | > 16 µg/mL | > 16 µg/mL | > 16 µg/mL | > 16 µg/mL | > 16 µg/mL | 
CC(=O)NC[C@@H]1CC(c2cc(F)c(N3CCOCC3)c(F)c2)=NO1 | > 16 µg/mL | > 16 µg/mL | > 16 µg/mL | > 16 µg/mL | > 16 µg/mL | > 16 µg/mL | > 16 µg/mL | > 16 µg/mL | 
CC(=O)NC[C@H]1CC(c2ccc(-n3ccnc3)c(F)c2)=NO1 | 4 µg/mL (≈ 13.2 µM) | 1 µg/mL (≈ 3.31 µM) | 2 µg/mL (≈ 6.62 µM) | > 16 µg/mL | 1 µg/mL (≈ 3.31 µM) | 2 µg/mL (≈ 6.62 µM) | 16 µg/mL (≈ 52.9 µM) | > 16 µg/mL | 
CC(=O)NCC1CC(c2ccc(N3CCN(C(=O)CO)CC3)c(F)c2)=NO1 (racemic) | 8 µg/mL (≈ 21.1 µM) | 2 µg/mL (≈ 5.29 µM) | 8 µg/mL (≈ 21.1 µM) | > 16 µg/mL | 4 µg/mL (≈ 10.6 µM) | 8 µg/mL (≈ 21.1 µM) | 16 µg/mL (≈ 42.3 µM) | > 16 µg/mL | 
CC(=O)NCC1CC(c2cc(F)c(N3CCOCC3)c(F)c2)=NO1 (racemic) | 8 µg/mL (≈ 23.6 µM) | 2 µg/mL (≈ 5.89 µM) | 8 µg/mL (≈ 23.6 µM) | > 16 µg/mL | 4 µg/mL (≈ 11.8 µM) | 8 µg/mL (≈ 23.6 µM) | 16 µg/mL (≈ 47.2 µM) | > 16 µg/mL | 
CC(=O)NCC1CC(c2ccc(C3=CCN(C(=O)CO)CC3)cc2)=NO1 (racemic) | 8 µg/mL (≈ 22.4 µM) | 2 µg/mL (≈ 5.6 µM) | 4 µg/mL (≈ 11.2 µM) | > 16 µg/mL | 4 µg/mL (≈ 11.2 µM) | 4 µg/mL (≈ 11.2 µM) | > 16 µg/mL | > 16 µg/mL | 
